INS-1E GSIS act: GLuc luminescence reporter in INS-1E cells, primary screen for activators of glucose-dependent secretion of insulin | activation, % at 16.6 µM | AID 743287, 2014 | actives 0.61% (n = 370,000) | INS-1E GLuc reporter insulin secretion, 2-3 h;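 active = lowest replicate activation of at least 40%, so every replicate reaches that level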;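 also: 0% = median of neutral control wells and 100% = median of IBMX positive control wells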
Rtt109 HAT inh: inhibitors of C. albicans Rtt109/Vps75 HAT, primary screen, biochemical, ThioGlo CoA-SH fluorescence, plate reader; purified Rtt109/Vps75, 4 h; Histone acetyltransferase RTT109 (Candida albicans (strain SC5314 / ATCC MYA-2876)), …; inhibition, % at 34.9 µM; actives 0.16% (n = 330,000); AID 540336, 2011;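 active = inhibition of at least 50% in every replicate; inconclusive = best replicate reaches 50% inhibition but some replicates fall short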
Target sequence (Q5AAJ8 whole entry, looked up): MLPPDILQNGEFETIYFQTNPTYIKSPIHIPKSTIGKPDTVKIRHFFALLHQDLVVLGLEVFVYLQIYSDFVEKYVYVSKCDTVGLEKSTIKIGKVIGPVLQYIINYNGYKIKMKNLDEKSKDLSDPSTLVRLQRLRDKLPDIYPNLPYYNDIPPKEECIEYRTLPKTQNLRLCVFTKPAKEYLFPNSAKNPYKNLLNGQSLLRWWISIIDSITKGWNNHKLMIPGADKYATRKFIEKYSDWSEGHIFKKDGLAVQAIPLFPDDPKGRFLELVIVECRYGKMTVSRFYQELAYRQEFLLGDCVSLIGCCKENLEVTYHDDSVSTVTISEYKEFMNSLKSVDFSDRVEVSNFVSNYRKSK
Cneo AK release: Cryptococcus neoformans cell lysis inducers, primary screen, AK release luminescence, single concentration | actives 0.2% (n = 360,000) | C. neoformans lysis, adenylate kinase release luminescence, 4 h; normalised: neutral wells 0, clomiphene wells 100 | lysis activity, % at 15 µM | AID 651654, 2012;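 active = mean lysis activity across replicates of at least 80%, whatever share of replicates individually reach that level; inactive = mean lysis activity below 80%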
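read-out = cell lysis signal | test system = log-phase Cryptococcus neoformans yeast cells | input = cells at 5 × 10^6 per mL | medium = fresh YPD growth medium | signal = luminescent adenylate kinase detection reagent | timing = 4 h at 37 °C static, read 1 h later | dosing = single dose | controls = Clomiphene as positive lysis control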
miR-122 sensor: miR-122 Renilla sensor signal increase in Huh7, primary screen, miR-122 inhibitor project, cell-based, single point, plate reader; Huh7 miR-122 Renilla luciferase sensor, 48 h; neutral wells = 0, positive control = 100; activation (reporter increase), % at 12.5 µM; actives 0.3% (n = 340,000);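 active = mean replicate activation score at least 90 and every replicate individually at or above 90; inconclusive = only one of the two criteria met; inactive = neither criterion met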;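 also: higher luciferase means less miR-122 activity so hits act as miR-122 inhibitors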
dFosB activator: activators of delta FosB homodimer, primary screen, biochemical, fluorescence polarization, TAMRA-CDK5 oligo, single point; activation, % at 25 µM; actives 0.99% (n = 340,000); AID 493131, 2011; purified delta FosB; percent of positive-control signal above neutral wells; Protein FosB (Mus musculus), P13346;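 active = mean activation above about 17%, with every replicate also reaching it, limit read from the data, passing the limit was not always enough; inconclusive = only one of the two conditions met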
Target sequence (P13346 whole entry, looked up): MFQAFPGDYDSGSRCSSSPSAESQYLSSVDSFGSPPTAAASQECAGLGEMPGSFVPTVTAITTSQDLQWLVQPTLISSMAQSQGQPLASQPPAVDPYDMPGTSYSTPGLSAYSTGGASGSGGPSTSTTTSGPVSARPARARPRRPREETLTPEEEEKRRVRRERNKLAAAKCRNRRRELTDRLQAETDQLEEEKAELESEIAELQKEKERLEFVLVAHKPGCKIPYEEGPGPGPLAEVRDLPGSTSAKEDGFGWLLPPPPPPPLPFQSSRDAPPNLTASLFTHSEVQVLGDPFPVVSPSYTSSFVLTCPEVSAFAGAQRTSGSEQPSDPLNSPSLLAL
HIV Env fusion: inhibitors of HIV-1 Env-driven cell-cell fusion, primary screen, HeLa-JRFL effector, CEM21 target cells, luciferase; inhibition, % at 12.3 µM; actives 1.1% (n = 360,000);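 active = mean replicate inhibition score of at least 50 and every replicate individually at or above 50; inconclusive = only one of the two criteria met; inactive = mean below 50 and not all replicates reaching 50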;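 also: 0% = plate neutral controls and 100% = maraviroc near 300 nM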
Numbers without * were called inactive; u = inconclusive; x = no result shown; ! = a repeat was not active; [ ] = remark or other dose. Only some compounds are listed: those with a hit (about 2.4% of all), similar ones and a draw of the others.

SMILES | INS-1E GSIS act | Rtt109 HAT inh | Cneo AK release | miR-122 sensor | dFosB activator | HIV Env fusion
Cc1ccc2c(c1)nnn2C1CCN(S(=O)(=O)c2ccc(C(=O)N3C(C)CCCC3C)cc2)CC1 (stereo not given) | x | -1 | -2 | -11 | 3 | 67*
Cc1ccc(-c2nn3c(C)nnc3s2)cc1NC(=O)c1ccc(-c2ccc(Cl)cc2Cl)o1 | 97 | -4 | -1 | -8 | -25 | 115*
COC(=O)C1=C(C)N(Cc2cccc(C(F)(F)F)c2)C(=NCc2ccc(C(F)(F)F)cc2)NC1c1ccc(F)cc1 (stereo not given) | 875* | x | x | x | x | 35
CC(=O)Nc1ccc2c(c1)CC(=O)N(C)C[C@@H](C)[C@@H](CN(C)C(=O)NC(C)C)O2 | 2 | x | x | x | x | x
O=C(C1CCC1)N1CC2(C1)[C@H](c1ccccc1)[C@@H](CO)N2C(=O)CC1CC1 | 11 | x | x | x | x | x
Nc1c(C(=O)NCc2ccc3c(c2)OCO3)nnn1Cc1ccc(Br)cc1 | 14 | -5 | 2 | 0 | 20* | -3
CCCCCc1cc(=O)oc2c(C(CCN(CC)CC)c3cc(OC)c(OC)c(OC)c3)c(OC)cc(OC)c12 (stereo not given) | 63* | -1 | 2 | -25 | 7 | -8
COc1ccc(S(=O)(=O)N(C)C[C@H]2Oc3ccc(NS(=O)(=O)c4cn(C)cn4)cc3C(=O)N([C@H](C)CO)C[C@H]2C)cc1 | 5 | x | x | 0[16.7 µM] | x | 2[16.7 µM]
COc1ccc(NC(=O)NNC(=O)COc2ccc3cc(Br)ccc3c2)c(OC)c1 | 16 | -2 | 1 | x | 82* | 18
C/C(CCC(C)C)=N\NS(=O)(=O)c1ccc(C)c([N+](=O)[O-])c1 | -11 | 1 | 3 | 14 | -6 | 3
CNC(=O)C[C@@H]1CC[C@@H]2[C@H](COC[C@H](O)CN2S(=O)(=O)c2cccc(Cl)c2)O1 | -1 | x | 100* | 10[16.7 µM] | x | -1[16.7 µM]
COc1cccc(-c2ccc3c(c2)[C@H]2[C@H](CCN2C(=O)NC2CCCC2)[C@H](CO)N3C)c1 | -5 | x | 59 | 3[16.7 µM] | x | x
CCc1ccc(NC(=O)C2=CC(c3ccc(OC)c(OC)c3)=NS(=O)(=O)N2C)cc1 | -6 | 7 | 2 | 0 | -6 | 56*
C[C@@H]1CN(C)C(=O)c2cccnc2O[C@H]1CN(C)S(C)(=O)=O | 1 | x | x | x | x | x
COc1ccc(Cl)cc1C(=O)NNC(=S)NC(=O)c1cc(-c2ccc(Cl)cc2)nc2ccccc12 | x | -11 | 0 | 3 | 6 | 94*
O=C(Cn1c2ccccc2c(=O)c2cc([N+](=O)[O-])ccc21)Nc1ccccc1Cl | 5 | 5 | x | x | 63* | -16
COCCNC(=O)C[C@H]1C[C@H]2c3cc(NC(=O)CC4CC4)ccc3O[C@H]2[C@@H](CO)O1 | -10 | x | -2 | 2[16.7 µM] | x | -10[16.7 µM]
O=C(NC1CCCC1)N1CCCCN2[C@H](CO)[C@H](c3ccc(/C=C/c4ccccc4)cc3)[C@@H]2C1 | -3 | x | 9 | 2[16.7 µM] | x | x
CCOc1ccc(CC(=O)Nc2cccc(-c3ccc4nnc(C)n4n3)c2)cc1 | 0 | 15 | -3 | 6 | 89* | -1
Cc1nn(S(=O)(=O)c2ccccc2)c(C)c1Sc1ccc([N+](=O)[O-])cc1 | -22 | 0 | 3 | -5 | -11 | x
O=C(Cc1ccc(Nc2nc3ccc(Br)cc3[nH]2)cc1)NCCc1cccs1 | 12 | -8 | 0 | x | -7 | 61*
COC(=O)C1=C(C)N(Cc2cccc(C(F)(F)F)c2)C(=NCc2ccc(C(F)(F)F)cc2)NC1c1cccc(F)c1 (stereo not given) | x | x | x | x | x | 18
N#Cc1ccc(CN2CCN(C(=O)CNC(=O)Cc3cccc4ccccc34)CC2)cc1 | -34 | 9 | -1 | -2 | 1 | 71*
Cc1cc(Cl)ccc1NC(=O)C(=O)N/N=C/c1ccc2c(c1)OCO2 | 1 | -3 | 2 | 2 | -4 | u
COc1ccc(NS(=O)(=O)c2ccc(N3CCCC3)c(NC(=S)Nc3cccc(C)c3C)c2)cc1 | -11 | 11 | -1 | 21 | 0 | 149*
SMILES | INS-1E GSIS act | Rtt109 HAT inh | Cneo AK release | miR-122 sensor | dFosB activator | HIV Env fusion
CNc1cccnc1C=NNC(N)=S | 2 | 14 | x | -1 | -6 | 81*
COc1cccc(OCc2cc(/C=N/Nc3ccc(C(=O)O)cc3)ccc2OC)c1 | 5 | 50* | 1 | -47 | -22 | 3
O=S(=O)(c1ccccc1)N1CCN(c2cc(-c3ccccc3)nc3ncnn23)CC1 | x | -8 | -1 | -4 | 7 | -11
O=C(c1ccncc1)N1CC(=O)N2[C@H](C1)[C@H](c1ccc(C#CCC3CCCC3)cc1)[C@@H]2CO | 2 | x | x | x | x | x
COc1ccc2c3c([nH]c2c1)[C@@H](CO)N(C(=O)c1cccc(F)c1)CC31CCN(C(C)=O)CC1 | 5 | x | x | x | x | x
Cc1c(Cl)cccc1NC(=S)NNc1ncc(C(F)(F)F)cc1Cl | x | 18 | -1 | -4 | -9 | 67*
COc1ccc(NC(=O)CSc2ccc3ccccc3c2)cc1S(=O)(=O)N1CCCCC1 | -5 | -6 | x | x | -5 | 56*
CC(=O)c1cccc(NC(=O)NCc2cccs2)c1 | x | 9 | 1 | 103* | -4 | -3
COc1c(/C=N/Nc2nc(N3CCCCC3)nc(N3CCCCC3)n2)cccc1[N+](=O)[O-] | x | 4 | 0 | -8 | -5 | -43
CC1(Cc2ccccc2C#N)C(=O)Nc2ccc(-c3ccccc3)cc21 (stereo not given) | -16 | x | -6 | 10 | x | x
C[C@H]1CN([C@@H](C)CO)C(=O)Cc2cc(NS(=O)(=O)c3cn(C)cn3)ccc2O[C@@H]1CN(C)Cc1ccc(Oc2ccccc2)cc1 | 0 | x | 110* | 3[16.7 µM] | x | 9[16.7 µM]
COc1cccc(C#Cc2ccc([C@H]3[C@H](CO)N4C(=O)CN(C(C)=O)C[C@@H]34)cc2)c1 | 16 | x | x | x | x | x
O=C(NCc1ccc(/C=N\NC(=O)C(=O)Nc2ccccc2Br)o1)C(=O)Nc1ccccc1 | 16 | -5 | 0 | -5 | -6 | -15
CO[C@@H]1CN(C)C(=O)c2ccc(NC(=O)Nc3cccc(F)c3)cc2OC[C@@H](C)N(C(C)=O)C[C@@H]1C | -9 | x | -1 | x | x | -1[16.7 µM]
C[C@@H]1CN([C@@H](C)CO)C(=O)Cc2cc(NS(=O)(=O)c3ccc(F)cc3)ccc2O[C@@H]1CN(C)Cc1ccc(C(=O)Nc2ccccc2N)cc1 | -13 | x | -2 | 9[16.7 µM] | x | -12[16.7 µM]
C=CCN=C1NC(c2ccc(F)cc2)C(C(=O)OC)=C(C)N1C (stereo not given) | -2 | x | x | x | x | -6

Source: PubChem
